This is a sample that favours compounds with a hit; in the whole collection about 5.8% have one here.
Plk1 PBD FP: inhibitors of human Plk1 polo box domain binding; P53350; Plk1 PBD phosphopeptide binding, fluorescence polarization; inhibition, %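 (tested at about 20 µM)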; 97,000 compounds, 0.13% hits; in the data active = inhibition above about 34%, passing the limit was not always enough
Target sequence (P53350 whole entry, looked up, the tested form may be a part): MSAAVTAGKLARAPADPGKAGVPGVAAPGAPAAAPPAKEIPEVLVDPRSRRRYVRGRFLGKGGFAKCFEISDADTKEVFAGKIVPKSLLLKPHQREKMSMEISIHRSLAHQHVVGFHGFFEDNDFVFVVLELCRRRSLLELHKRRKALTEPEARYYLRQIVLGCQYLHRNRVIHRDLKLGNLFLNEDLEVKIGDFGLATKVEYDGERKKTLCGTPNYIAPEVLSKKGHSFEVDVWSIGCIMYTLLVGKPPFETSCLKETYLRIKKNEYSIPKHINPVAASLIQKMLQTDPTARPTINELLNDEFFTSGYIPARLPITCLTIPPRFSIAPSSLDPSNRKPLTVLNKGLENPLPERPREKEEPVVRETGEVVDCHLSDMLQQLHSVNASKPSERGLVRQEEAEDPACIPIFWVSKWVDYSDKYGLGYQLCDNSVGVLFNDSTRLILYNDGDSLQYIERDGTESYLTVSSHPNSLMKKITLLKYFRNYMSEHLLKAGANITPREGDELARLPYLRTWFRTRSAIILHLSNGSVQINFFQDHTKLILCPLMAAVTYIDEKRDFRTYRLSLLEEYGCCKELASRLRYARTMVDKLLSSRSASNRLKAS
Pyk2 oligo antag: antagonists of human Pyk2 oligomerization; 99,000 compounds, 0.83% hits; Q14289; Q293 cells, Pyk2 FERM NanoBiT luminescence; hits give low values; z-score (the deposit names both 25 µM and 10 µM);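 active = Z-score of -3 or lower, scaled per plate to the spread of control and sample wells; inactive = z-score above -3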;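 note: negative z-score means lost luminescence so less FERM oligomerization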
Rev-RRE block: inhibitors of HIV-1 Rev-RRE RNA interaction | AID 704 | P05866 | inhibition, % at 8 µM | 97,000 compounds, 0.79% hits | Rev peptide-RRE RNA binding, FRET;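 active = inhibition above the screen-wide mean plus 3 SD, cut at about 35% in these data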
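Material: labelled RRE RNA duplex and labelled Rev peptide / Buffer or medium: HEPES pH 7.5 salt buffer with EDTA / Compound dosing: single point, 8 µM final nominal compound concentration / Benchmarks: DMSO low control, neomycin B high control / Timing: 5 min preincubation and 15 min binding, 25 °C / Technique: FRET fluorescence readout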
PLK1 kinase inh: blocks human PLK1 kinase activity; P53350; recombinant PLK1 kinase, TR-FRET peptide phosphorylation; inhibition, % at 10 µM; 97,000 compounds, 0.53% hits;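 active = inhibition of 50% or more in the single-concentration screen; inactive = inhibition below 50%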
FAK inh: FAK (human) kinase inhibition | biochemical FAK kinase activity assay | 97,000 compounds, 0.84% hits | inhibition, %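 (tested at 7 µM)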 | AID 727; in the data active = inhibition above about 19%
Cav32 inh: human Cav3.2 channel inhibition, primary screen | 100,000 compounds, 4% hits | AID 449739 | Cav3.2-expressing cells, Fluo-4 calcium fluorescence FDSS; hits give low values | O95180 | B-score at 10 µM;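 active = single-dose well whose peak fluorescence ratio is a statistical outlier from its plate by either plate-standardised score or position-corrected B-score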
Hits are given with their value; [ ] = dose if it differs, or a comment.

Screening O=C(CN(Cc1ccc(Cl)c(Cl)c1)S(=O)(=O)c1ccccc1)N/N=C\c1ccc2c(c1)OCO2 returned Plk1 PBD FP inactive, Pyk2 oligo antag inactive, Rev-RRE block inactive, PLK1 kinase inh inactive, FAK inh inactive and Cav32 inh inactive.
Screening COc1ccc(CCNC(=O)COc2ccc(S(=O)(=O)NC(C)C)cc2Cl)cc1OC returned Plk1 PBD FP inactive, Pyk2 oligo antag inactive, Rev-RRE block inactive, PLK1 kinase inh inactive, FAK inh inactive and Cav32 inh inactive.
`COc1ccc(/C(O)=C/C(=O)C(=O)NNC(=O)C(O)(c2ccccc2)c2ccccc2)cc1` gave Plk1 PBD FP inactive, Pyk2 oligo antag inactive, Rev-RRE block inactive, PLK1 kinase inh inactive, FAK inh inactive and Cav32 inh -9.7.
Screening CCOC(=O)N1CCN(c2ncnc3c2[nH]c2ccc(OC)cc23)CC1 returned Plk1 PBD FP inactive, Pyk2 oligo antag inactive, Rev-RRE block inactive, PLK1 kinase inh inactive, FAK inh inactive and Cav32 inh inactive.
`Cn1c(=O)c2ncn(CC(=O)Nc3ccc4c5c(cccc35)CC4)c2n(C)c1=O` gave Plk1 PBD FP inactive, Pyk2 oligo antag inactive, Rev-RRE block 46, PLK1 kinase inh inactive, FAK inh inactive and Cav32 inh inactive.
For Cc1cc(=O)n2[nH]c(SCc3ccccc3)nc2n1 the results were Plk1 PBD FP inactive, Pyk2 oligo antag inactive, Rev-RRE block inactive, PLK1 kinase inh inactive, FAK inh inactive and Cav32 inh inactive.
Screening CC(C)(C)c1ccc(C2=CC(c3ccccc3F)n3ncnc3N2)cc1 (stereo unspecified) returned Cav32 inh inactive.
Cc1cc(NC(=O)C(C)C)ncc1NC(=O)Cc1ccccc1 was read as Plk1 PBD FP inactive, Pyk2 oligo antag inactive, Rev-RRE block inactive, PLK1 kinase inh inactive, FAK inh inactive and Cav32 inh -4.02.
CC/C(=N\O)c1ccc(O)c(OC)c1 was read as Pyk2 oligo antag inactive and Cav32 inh inactive.
For CCOC(=O)Cn1c2c(c(=N)c3c1CCC3)CCC2 the results were Plk1 PBD FP inactive, Pyk2 oligo antag inactive, Rev-RRE block inactive, PLK1 kinase inh inactive, FAK inh inactive and Cav32 inh inactive.
CC(C)(C)CC(C)(C)NC(=S)NC1CCN(Cc2ccccc2)CC1 was read as Pyk2 oligo antag inactive.
`CCCCNCc1cc(Br)c(OCc2cccs2)c(OC)c1` gave Plk1 PBD FP inactive, Pyk2 oligo antag inactive, Rev-RRE block inactive, PLK1 kinase inh inactive, FAK inh inactive and Cav32 inh inactive.
C(=C\c1ccccc1)/CSc1nnc(-c2ccccc2)n1Cc1ccco1 was read as Plk1 PBD FP inactive, Pyk2 oligo antag inactive, Rev-RRE block inactive, PLK1 kinase inh inactive, FAK inh inactive and Cav32 inh -5.8.
c1cncc(C2Nc3ccccc3-c3nc4ccccc4n32)c1 (stereo unspecified) was read as Plk1 PBD FP inactive, Pyk2 oligo antag -3.28, Rev-RRE block inactive, PLK1 kinase inh inactive, FAK inh inactive and Cav32 inh inactive.
Screening NC(=O)c1c(NC(=O)CN2CCCC2)sc2c1CCCC2 returned Plk1 PBD FP inactive, Pyk2 oligo antag inactive, Rev-RRE block inactive, PLK1 kinase inh inactive, FAK inh inactive and Cav32 inh inactive.
CCCOc1cccc(NC(=O)c2c(-c3ccccc3)noc2C)c1 was read as Plk1 PBD FP inactive, Pyk2 oligo antag inactive, Rev-RRE block inactive, PLK1 kinase inh inactive, FAK inh inactive and Cav32 inh -4.9.
Screening CC(C)CCN(C(=O)CNC(=O)c1ccco1)C(C(=O)NC1CCCCC1)c1ccco1 (stereo unspecified) returned Plk1 PBD FP inactive, Pyk2 oligo antag inactive, Rev-RRE block inactive, PLK1 kinase inh inactive, FAK inh inactive and Cav32 inh inactive.
`Cc1cc(-c2ccccc2)n2ncc(C#N)c2n1` gave Plk1 PBD FP inactive, Rev-RRE block inactive, PLK1 kinase inh 54.3, FAK inh inactive and Cav32 inh inactive.
For CCSc1nnc(NC(=O)C(Cc2ccccc2)n2cccc2)s1 (stereo unspecified) the results were Plk1 PBD FP inactive, Rev-RRE block inactive, PLK1 kinase inh inactive, FAK inh inactive and Cav32 inh inactive.
For O=C1c2ccccc2NC(c2ccc(Cl)cc2Cl)N1Cc1ccccc1 (stereo unspecified) the results were Plk1 PBD FP inactive, Pyk2 oligo antag inactive, Rev-RRE block inactive, PLK1 kinase inh inactive, FAK inh inactive and Cav32 inh -5.3.
Cc1ccc(C(=O)COC(=O)CCC(=O)Nc2cccc(Cl)c2)cc1[N+](=O)[O-] was read as Plk1 PBD FP inactive, Pyk2 oligo antag inactive, Rev-RRE block inactive, PLK1 kinase inh inactive and FAK inh inactive.
Screening C=CCOC(=O)C1=C(C)NC(=S)NC1/C=C/c1ccccc1 (stereo unspecified) returned Plk1 PBD FP inactive, Pyk2 oligo antag inactive, Rev-RRE block inactive, PLK1 kinase inh inactive, FAK inh inactive and Cav32 inh inactive.
For CCSc1nnc(NC(=O)CSc2nccn2-c2cc(C)cc(C)c2)s1 the results were Plk1 PBD FP inactive, Rev-RRE block inactive, PLK1 kinase inh inactive, FAK inh inactive and Cav32 inh inactive.
For COCCNC(C(=O)Nc1cc(Cl)cc(Cl)c1)c1ccccc1 (stereo unspecified) the results were Plk1 PBD FP inactive, Pyk2 oligo antag inactive, Rev-RRE block inactive, PLK1 kinase inh inactive, FAK inh inactive and Cav32 inh -5.2.
`COc1ccc2oc(C(=O)CCC(=O)O)c(N)c2c1` gave Plk1 PBD FP inactive, Rev-RRE block inactive, PLK1 kinase inh 63 and FAK inh inactive.
For O=Nc1c(O)n(Cc2cccc(Cl)c2)c2ccccc12 the results were Plk1 PBD FP inactive, Pyk2 oligo antag inactive, Rev-RRE block inactive, PLK1 kinase inh inactive, FAK inh inactive and Cav32 inh -4.4.
`CCOC(=O)c1c(NC(=O)Cn2nc([N+](=O)[O-])c(Br)c2C)sc2c1CCC(C)C2` (stereo unspecified) gave Plk1 PBD FP inactive, Pyk2 oligo antag inactive, Rev-RRE block inactive, PLK1 kinase inh inactive, FAK inh inactive and Cav32 inh inactive.
Screening C=CCc1c(C)nc(SC)nc1Nc1ccc(C(=O)O)cc1 returned Plk1 PBD FP inactive, Pyk2 oligo antag inactive, Rev-RRE block inactive, PLK1 kinase inh inactive, FAK inh inactive and Cav32 inh inactive.
Oc1sc(C=Nc2ccccc2)c2ccccc12 was read as Plk1 PBD FP inactive, Pyk2 oligo antag inactive, Rev-RRE block 119.5[fluorescence artefact?], PLK1 kinase inh inactive, FAK inh inactive and Cav32 inh -5.08.
`Cc1ccccc1N1CCN(S(=O)(=O)c2ccccc2)CC1` gave Plk1 PBD FP inactive, Pyk2 oligo antag -3.08, Rev-RRE block inactive, PLK1 kinase inh inactive, FAK inh inactive and Cav32 inh -4.62.
CCCC(=O)NC(=S)Nc1cccc(Cl)c1N1CCCCC1 was read as Plk1 PBD FP inactive, Pyk2 oligo antag inactive, Rev-RRE block inactive, PLK1 kinase inh inactive, FAK inh inactive and Cav32 inh -5.

Screening data as filed in PubChem.
